For series [1], the system named is Human T-cell leukemia virus type I. In words: Antiviral activity against HTLV1 in human PBMC. Format: functional. In short, it runs like this:
(§1)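 Fresh human PBMC cultures were given compound at 100, 25, 5 or 1 µM immediately before exposure to HTLV-1. Infection was read out as Tax/Rex viral mRNA expression by liquid hybridization assay 3 weeks after virus exposure.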

For another series, the system named is PBMC. Nature of the series: Cytotoxicity against PBMC after 1 week by trypan blue exclusion test. Format: cell-based. The following applies: human, 168 h. In outline: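 Freshly separated PBMCs were cultured short-term with compound and interleukin 2, without other stimuli. Cell growth and death were assessed on day 7, and cytotoxicity was expressed as CC20.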

The subject of series [2] is Human T-cell leukemia virus type I. Nature of the series: Antiviral activity against HTLV1 in human PBMC at 5 uM. The series is classed as functional, organism-based. In outline: as §1
The test system is the same in series [3]. Nature of the series: Antiviral activity against HTLV1 in human PBMC at 100 uM. The series is classed as functional, organism-based. In short, it runs like this:
as §1

For series [4] the test system is unchanged. In words: Antiviral activity against HTLV1 in human PBMC at 25 uM. The series is classed as functional, organism-based. In short, it runs like this:
as §1

Series [5] shares this test system. In words: Antiviral activity against HTLV1 in human PBMC at 1 uM. The series is classed as functional, organism-based. In outline: as §1
For series [6] the test system is unchanged. Nature of the series: Inhibition of HTLV1 reverse transcriptase. In short, it runs like this:
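Cell-free assay of HTLV-1 reverse transcriptase, with compounds activated by incubation with human PBMC crude extract. Reverse transcription was read out by RT-PCR using a 20-cycle amplification program.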

The text below walks through data of ChEMBL document CHEMBL1145446, “Phosphonated carbocyclic 2'-oxa-3'-azanucleosides as new antiretroviral agents” (J Med Chem, 2007).

Each structure is given as a SMILES string. In brackets after ≈: the same amount, converted by molar mass. Activity calls are given as the source filed them. No cut-off for these calls is given here.

In turn, `CCOP(=O)(CC1CC(n2cc(C)c(=O)[nH]c2=O)ON1C)OCC` (stereo not given) came in with an MPC in series [1] of 1 µM. Further, the CC20 in the series on PBMC was above 2048 µM. In the series with PBMC, this compound returned a GI25 of 817 µM. The outcome in series [2], in series [3], in series [4] and in series [5] was Active.

On to `Cc1cn([C@H]2C[C@H](N=[N+]=[N-])[C@@H](CO)O2)c(=O)[nH]c1=O` [ZIDOVUDINE], for which, in series [6], the MIC came to 4 nM (≈ 1.07 ng/mL). Also, in series [1], the MPC turned out to be 1 µM. In the series on PBMC, the CC20 was 1153 µM. Besides, in the series with PBMC, the GI25 came out at 15 µM. The outcome in series [2], in series [3], in series [4] and in series [5] was Active.

In series [1], `CCOP(=O)(CC1CC(n2cc(F)c(=O)[nH]c2=O)ON1C)OCC` (stereo not given) came in with an MPC of 1 µM. Further, the CC20 in the series with PBMC was above 2048 µM. Also, in the series with PBMC, the GI25 came out at 119 µM. The result in series [2], in series [3], in series [4] and in series [5] was Active.

`CCOP(=O)(CC1CC(n2cc(Br)c(=O)[nH]c2=O)ON1C)OCC` (racemic) returned an MIC in series [6] of 8 nM (≈ 3.41 ng/mL). For the same compound, the MPC in series [1] is above 100 µM. Also, in the series with PBMC, the CC20 is above 2048 µM and the GI25 was 215 µM.

For `CCOP(=O)(CC1CC(n2cnc3c(N)ncnc32)ON1C)OCC` (racemic), in series [6], the MIC is above 10000 nM. Further, the MPC in series [1] is above 100 µM. Moreover, in the series with PBMC, the CC20 is above 2048 µM and the GI25 was determined as 121 µM.
